Measurements of several laboratories.
Protocols differ between the studies behind these lines.
ADAM17: Disintegrin and metalloproteinase domain-containing protein 17 (ADAM17, Homo sapiens, UniProt P78536)
DYRK2: Dual specificity tyrosine-phosphorylation-regulated kinase 2 (DYRK2, Homo sapiens, UniProt Q92630)

Structure (SMILES) | target | test | conditions | inhibition [%]
COc1cc2c(cc1OC)-c1c(oc3cc4c(cc3c1=O)CCO4)CO2 | Glycogen synthase kinase-3 beta (GSK3B, Homo sapiens, UniProt P49841) | enzyme activity, inhibitor, ADP detection | 100 µM | 14.3
N=C(N)c1ccc2cc(OC(=O)c3ccc(N=C(N)N)cc3)ccc2c1 | ADAM17 | enzyme activity, inhibitor | 10 µM | 5
c1ccc(C(NCCNC(c2ccccc2)c2ccccc2)c2ccccc2)cc1 | Vasopressin V1b receptor (AVPR1B, Homo sapiens, UniProt P47901) | cell-free assay | 10 µM | 0
C#Cc1n[nH]c2c(-c3cn([C@@H](C)c4ccccn4)c(=O)[nH]c3=O)cc(F)cc12 | DYRK2 | enzyme activity, inhibitor | 0.1 µM | -0.2
CC(C)C[C@H](CC(=O)NO)C(=O)N[C@H](C(=O)N[C@@H](C)C(=O)NCCN)C(C)(C)C | ADAM17 | enzyme activity, inhibitor | 10 µM | 73
C#Cc1n[nH]c2c(-c3cn([C@@H](C)c4ccccc4)c(=O)[nH]c3=O)cc(F)cc12 | DYRK2 | enzyme activity, inhibitor | 0.1 µM | 7.9
C[C@H](C(=O)N[C@H]1COc2ccccc2[C@@H]1S(C)(=O)=O)c1ccc(F)cc1 | Gamma-aminobutyric acid type B receptor subunit 1 (GABBR1, Homo sapiens, UniProt Q9UBS5) | cell-free assay | 10 µM | 4
CN(CCN1CCC(OC(=O)Nc2ccccc2-c2ccccc2)CC1)C(=O)c1ccc(CN2CCC(C(N)=O)CC2)cc1 | 4-aminobutyrate aminotransferase, mitochondrial (Rattus norvegicus, UniProt P50554) | enzyme activity, inhibitor | 1 µM | -12
COc1cc(Nc2ncc(F)c(Nc3ccc4c(n3)NC(=O)C(C)(C)O4)n2)cc(OC)c1OC | Serine/threonine-protein kinase 32B (STK32B, Homo sapiens, UniProt Q9NY57) | binding, competition with immobilised ligand | 10 µM | 0
O=C(Nc1cccnn1)N1CCN([C@@H]2CCOc3cc(C(F)(F)F)ccc32)CC1 | Motilin receptor (MLNR, Homo sapiens, UniProt O43193) | cell-free assay | 20 µM | -3
Cn1cc(-c2cc(F)cc(N3CCn4c(cc5c4CCCC5)C3=O)c2CO)cc(Nc2ccc(N3CCN(C4COC4)CC3)cn2)c1=O | Phosphatidylinositol 4,5-bisphosphate 3-kinase catalytic subunit alpha isoform (PIK3CA, Homo sapiens, UniProt P42336) | enzyme activity, inhibitor | 0.1 µM | -7
CCOC(=O)c1ccc(OC(=O)CCCCCNC(=N)N)cc1 | ADAM17 | enzyme activity, inhibitor | 10 µM | 7
